# Screening data from PubChem.
# Hck-Nef inh = inhibitors of Nef-activated human Hck kinase, primary screen, biochemical, Z-Lyte FRET, 384-well, Hck-YEEI; Recombinant Hck-YEEI plus Nef, Z-Lyte FRET kinase assay; AID 463187, 2010; Tyrosine-protein kinase HCK (Homo sapiens), P08631; inhibition, % at 20 µM; 0.68% of 220,000 active;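 active means Hck-Nef kinase inhibition above about 50%, limit read from the data; inactive means inhibition below that limit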;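 further: 0% = DMSO with Hck plus Nef and 100% = Hck alone without Nef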
# RanGTP-Imp inh = inhibitors of RanGTP-importin-beta interaction, primary screen, biochemical, FRET, CFP-Ran, YFP-importin-beta, homogeneous | Ran GTPase (GTP-bound) - importin-beta complex | cell-free CFP-Ran/YFP-importin-beta FRET ratio | inhibition, % (concentration not given with the values) | 1.1% of 300,000 active | AID 2216, 2009;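 active means more than half of the replicate wells show a fall in the fluorescence ratio signal beyond about 16%, limit read from the data, passing the limit was not always enough; inconclusive means exactly half of the replicate wells pass the set limit; inactive means fewer than half of replicates pass the limit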;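 further: 0% = DMSO wells and 100% = Ran loaded with GDP instead of GTP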
# Runt-CBFb FRET = inhibitors of RUNX1 Runt–CBFb binding, primary screen, biochemical, FRET, Cerulean-Runt, Venus-CBFb, uHTS | Runt-related transcription factor 1 (Homo sapiens) + Core-binding factor subunit beta … | Cerulean-Runt/Venus-CBFb FRET ratio 530/480, 1 h | inhibition, % at 20 µM | 0.46% of 220,000 active | AID 1496, 2009;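 active means inhibition over about 50% at 20 µM in the single-dose screen, limit read from the data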;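 further: 0% = DMSO wells and 100% = excess unlabeled CBFb competitor control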
# Target sequence (Q01196 whole entry, looked up): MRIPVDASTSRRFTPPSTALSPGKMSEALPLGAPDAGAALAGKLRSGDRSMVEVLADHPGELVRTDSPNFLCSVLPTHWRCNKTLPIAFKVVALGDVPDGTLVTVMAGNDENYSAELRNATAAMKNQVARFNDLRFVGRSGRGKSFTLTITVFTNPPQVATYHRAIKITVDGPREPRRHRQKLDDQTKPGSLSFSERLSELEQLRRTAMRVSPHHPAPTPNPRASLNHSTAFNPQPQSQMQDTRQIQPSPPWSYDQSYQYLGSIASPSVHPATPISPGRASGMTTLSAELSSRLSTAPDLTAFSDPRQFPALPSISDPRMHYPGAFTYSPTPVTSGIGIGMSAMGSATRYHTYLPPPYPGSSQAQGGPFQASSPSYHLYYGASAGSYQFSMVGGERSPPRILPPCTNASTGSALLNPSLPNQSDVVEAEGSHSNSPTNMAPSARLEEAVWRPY
# Target sequence (Q13951 whole entry, looked up): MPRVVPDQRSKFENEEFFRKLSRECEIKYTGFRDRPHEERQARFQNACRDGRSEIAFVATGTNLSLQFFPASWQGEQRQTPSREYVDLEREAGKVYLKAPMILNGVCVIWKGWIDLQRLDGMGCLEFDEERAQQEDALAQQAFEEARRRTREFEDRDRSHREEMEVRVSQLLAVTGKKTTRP
#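 Measured by: fluorescence energy transfer, 422 nm excitation, 530/480 nm emission; Assay system: Cerulean-Runt domain; Medium: Tris pH 7.5 buffer with BSA; Measure: loss of energy transfer signal; Controls: 5 µM unlabeled CBFb as full-inhibition high control; Incubation: protein complex preformed 1 h, compound exposure 1 h, room temperature, dark.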
# Runt-SMMHC FRET = inhibitors of RUNX1 Runt–CBFb-SMMHC binding, primary screen, biochemical, FRET, Cerulean-Runt, Venus-CBFb-SMMHC, uHTS | Runt-related transcription factor 1 (Homo sapiens) + Core-binding factor subunit beta … | Cerulean-Runt/Venus-CBFb-SMMHC FRET ratio 530/480, 1 h | inhibition, % at 20 µM | 0.74% of 220,000 active | AID 1434, 2008;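 active means mean inhibition across duplicate retests at 20 µM reaching about 50%, limit read from the data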;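 further: 0% = DMSO wells and 100% = wells with excess untagged CBFb-SMMHC; inhibitors lower the FRET ratio by blocking Runt binding to CBFb-SMMHC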
# Hck Nef conf = retest of Hck:Nef kinase inhibitor hits, confirmation, biochemical, Z-Lyte FRET, 384-well, p-Tyr peptide counterscreen; calls only at 10 µM; 28% of 1,300 active; shares compounds with Hck-Nef inh; Recombinant Hck-YEEI:Nef, Z-Lyte FRET kinase assay;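 active means average inhibition of at least 50%, with Z-scores no higher than 3 in both the phospho-tyrosine peptide and fluorescence counterscreens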
# * = called active by the depositor; i = inactive; ? = inconclusive; . = not tested or not shown; + = active, no number. A selection: hits, their analogues and other compounds. The true share with any hit is near 1.8%.
SMILES,Hck-Nef inh,RanGTP-Imp inh,Runt-CBFb FRET,Runt-SMMHC FRET,Hck Nef conf
CC1=C(C#N)C(=O)NC(=O)/C1=C/c1ccc(-c2ccc(S(N)(=O)=O)cc2)o1,52*,-3,22,14,i
CN(CC(=O)NCCc1ccc(S(N)(=O)=O)cc1)S(=O)(=O)c1ccc(Br)s1,.,0,.,.,.
COc1ccccc1-c1nnc(SCC(=O)Nc2ccc(N3CCOCC3)cc2)n1C,.,-1,.,.,.
Cc1ccc2nc(SCC(=O)NCc3ccco3)nc(=O)n2c1,.,-2,.,.,.
Cn1c(COc2ccc(Br)cc2)nnc1SC1CCc2ccccc2C1=O (configuration not stated),51*,-1,1,-4,i
CN1C(=O)NC(c2ccccc2)C2=C1CN(c1ccc3ccccc3c1)C2=O (configuration not stated),103*,-5,-1,-3,+
O=c1cc(C(F)(F)F)[nH]c2ccccc12,50*,-3,0,4,i
Cc1ccc(-n2nc3c(=O)n(C(C)C(=O)NCCC4=CCCCC4)nc(C)c3c2C)cc1 (configuration not stated),.,3,.,.,.
O=c1[nH]c(O)c(/C=C2\C=Nc3ccccc32)[nH]1,60*,9,5,-4,i
COC(=O)c1nc(NNC(=O)c2ccccc2)sc1-c1ccccc1,.,0,.,.,.
N#CCC(=O)N/N=C/c1coc2ccccc2c1=O,81*,2,-3,6,+
O=C(Nc1nccs1)c1ccc(S(=O)(=O)N2CCOCC2)cc1,1,-3,2,3,.
O=c1cc(-c2ccccc2)[nH]n1-c1nc2ccccc2[nH]1,1,26*,12,17,.
Nc1cc([N+](=O)[O-])ccc1Nc1ccccc1,82*,-5,-6,-2,i
CCOC(=O)c1ccc(NC(=O)Cn2ncc(Cl)c(Cl)c2=O)cc1,59*,-3,-5,-7,+
O=C(NCc1ccc(Cl)cc1)c1ccc2c(=O)n(CC3CCCO3)c(=S)[nH]c2c1 (configuration not stated),.,-1,.,.,.
C/C(=C\C(=O)c1ncc(C(F)(F)F)cc1Cl)N(C)C,9,1,0,2,.
COc1ccccc1-n1c(-c2ccco2)n[nH]c1=S,.,0,.,.,.
O=C(CSCc1ccc(Cl)cc1)Nc1ccc(-c2nnc(-c3ccccc3)o2)cc1,91*,0,-1,-3,i
CCOc1ccccc1NC(=O)C1CCC(=O)N1S(=O)(=O)c1ccc(C)cc1 (configuration not stated),.,3,.,.,.
COc1cc(-c2cc(=O)c3c(O)c(OC)c(OC)cc3o2)cc(OC)c1O,98*,1,-1,-2,+
CC1CCN(C(=O)Cn2c(=O)oc3cc(S(=O)(=O)N4CCCCC4)ccc32)CC1,.,0,.,.,.
Cc1ccc(-c2nc3c(c(=O)[nH]c(=O)n3Cc3ccccc3)n2C)s1,58*,?,-5,-15,i
NC(=O)CC(NC(=O)Cc1cccc2ccccc12)c1ccc(NCC2CC2)c([N+](=O)[O-])c1 (configuration not stated),18,3,-3,-4,.
CC(O)C(C(=O)OCc1ccc([N+](=O)[O-])cc1)N1C(=O)c2ccccc2C1=O (configuration not stated),71*,.,1,1,i
SMILES,Hck-Nef inh,RanGTP-Imp inh,Runt-CBFb FRET,Runt-SMMHC FRET,Hck Nef conf
CCOC(=O)c1cc2nc(Nc3ccc(OC)cc3)sc2s1,51*,1,2,14,i
O=C(CCc1nnc(CCCc2ccccc2)o1)NCCCC1CCCC1,10,-3,-4,-1,.
O=C(N/N=C/c1ccc(O)cc1)Nc1cccc2nsnc12,53*,5,-11,3,i
Cc1ccc(NC(=O)CN2C(=O)/C(=C3\SC(=S)N(C4CCS(=O)(=O)C4)C3=O)c3ccccc32)cc1 (configuration not stated),97*,.,11,8,.
Cc1ccc(S(=O)(=O)NCCC(=O)Oc2ccc3ccc(=O)oc3c2)cc1,93*,8,36,56*,.
CCn1nc(NC(=O)c2ccccc2)c2cc3cccc(C)c3nc21,41,69*,62*,86*,.
O=C(NCCCN1CCOCC1)C(=O)NCc1ccc(Cl)cc1,6,-1,1,-3,.
N#Cc1c(NC(=S)NC(=O)c2ccccc2)sc2c1CCCC2,8,5,49,12,.
COc1ccccc1C(=O)Nc1nc2ccccc2s1,.,3,.,.,.
Cc1ccc2cc(C#N)c(N3CCCN(S(=O)(=O)c4ccccc4)CC3)nc2c1,10,?,1,1,.
COc1ccc(Sc2ccc(/C=C3\C(=O)NN(c4ccccc4)C3=O)o2)cc1,-2,1,0,-14,.
CC1(C)Cc2nc(Cl)c(C#N)cc2CO1,10,4,2,3,.
O=C(Cc1ccc(F)cc1)Nc1ccc(S(=O)(=O)N2CCCCC2)cc1,18,-3,0,1,.
S=c1[nH]nc(-c2ccccn2)n1/N=C/c1ccc(-c2ccccc2Cl)o1,76*,1,10,11,.
Cc1ccc(N2CC(C(=O)N/N=C/c3c(F)cccc3Cl)CC2=O)cc1 (configuration not stated),.,1,.,.,.
CC1(OC(=O)C2CCCC2)C(=O)C=C2C=C(c3ccsc3)OC=C2C1=O (configuration not stated),62*,1,7,3,+
Cc1ccc(C)c(NC(=O)c2cnn3ccccc23)c1,67*,0,2,0,+
O=C(Oc1ccc2ccc(=O)oc2c1)C1CCCCC1,67*,4,30,48,i
NC(=O)N/N=C/C=C/c1ccc(F)cc1,18,8,4,0,.
CC(C)N(C(=O)c1nn(C)c2c1CSc1ccccc1-2)C1CCCCC1,.,2,.,.,.
COc1ccc(COC(=O)N/N=C(\C)CC(=O)Nc2ccc(Cl)cn2)cc1,10,5,1,-3,.
Cc1ccc(-c2nc3ccccc3[nH]2)cc1NC(=O)c1sc2cc(Cl)ccc2c1Cl,73*,1,-4,2,i
Cc1nnsc1S(=O)(=O)c1ccccc1,.,5,.,.,.
CNC(=O)c1c(NC(=O)c2ccco2)sc2c1CCCC2,.,2,.,.,.
CC(CNC(=O)c1ccc(C#N)cc1)NC(=O)c1ccc(C#N)cc1 (configuration not stated),.,8,.,.,.
